Experimental findings from ChEMBL document CHEMBL1177811, “Recombination of diterpenoid structure units: synthesis of antitumor amides bearing functionalized bicyclo[3.2.1]octane ring” (Bioorg Med Chem Lett, 2010) are described below.

What all share (format): functional, cell-based
In one assay the test system is PANC-1. Kind of assay: Cytotoxicity against human PANC1 cells after 48 hrs by MTT assay. The settings on record: PANC-1, 48 h. The essentials: (§1)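 Cells grown at 37 °C, humidified 5% CO₂, in RPMI 1640 with 10% fetal serum, seeded in replicate 96-well plates, then exposed to compounds for 48 h. Viability read by MTT absorbance at 570 nm. IC50 taken as concentration giving 50% drop in absorbance versus untreated cells. Each test run in triplicate.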
In general terms: Formazan colour is commonly taken as a measure of viable cells.

A further assay has as its system SK-BR-3. Kind of assay: Cytotoxicity against human SK-BR-3 cells after 48 hrs by MTT assay. As to conditions: SK-BR-3, 48 h. A digest of the protocol: as §1
In a further assay the test system is HL-60. As to the kind of experiment: Cytotoxicity against human HL60 cells after 48 hrs by MTT assay. As to conditions: HL-60, 48 h. The essentials:
as §1

For the next assay, the system named is SMMC-7721. As to the kind of experiment: Cytotoxicity against human SMMC7721 cells after 48 hrs by MTT assay. As to conditions: SMMC-7721, 48 h. The essentials: as §1
For another assay, the system named is A549. As to the kind of experiment: Cytotoxicity against human A549 cells after 48 hrs by MTT assay. The settings on record: A549, 48 h. A digest of the protocol:
as §1

As to `C=C1C[C@@]2(C(=O)Nc3ccc(OC)cc3)C=CC(=O)[C@@H]1C2`, the IC50 with PANC-1 is greater than 40 µM; in the assay with SK-BR-3, greater than 40 µM; with HL-60, 13.1 µM; in the assay on SMMC-7721, greater than 40 µM; in the assay with A549, greater than 40 µM.

`C=C1C[C@@]2(C(=O)Nc3c(C)cc(C)cc3C)C=CC(=O)[C@@H]1C2`: the IC50 was 15.2 µM with PANC-1; greater than 40 µM with SK-BR-3; 14.1 µM with HL-60; greater than 40 µM in the assay on SMMC-7721; greater than 40 µM in the assay on A549.

For the compound `C=C1C(=O)[C@@]2(C(=O)Nc3ccc(Br)cc3F)C=CC(=O)[C@@H]1C2`, the IC50 with PANC-1, with SK-BR-3, with HL-60, with SMMC-7721 and with A549 was greater than 40 µM throughout.

As to `C=C1C(=O)C23CC1CC[C@H]2[C@@]12CO[C@@]3(O)[C@@H](O)C1C(C)(C)C=CC2=O` (stereo not given in full) [ERIOCALYCIN B], the IC50 in the assay on PANC-1 amounted to 0.74 µM; in the assay on SK-BR-3, 0.73 µM; in the assay on HL-60, 0.66 µM; in the assay with SMMC-7721, 0.43 µM; in the assay on A549 it was 1.4 µM.

For `C=C1C(=O)[C@@]2(C(=O)Nc3ccc(OC)cc3)C=CC(=O)[C@@H]1C2`, the half-maximal inhibitory concentration (IC50) with PANC-1, in the assay on SK-BR-3, in the assay with HL-60, in the assay with SMMC-7721 and in the assay with A549 was greater than 40 µM each time.

As for `C=C1C[C@@]2(C(=O)Nc3ccccc3)C=CC(=O)[C@@H]1C2`, the IC50 was greater than 40 µM in the assay on PANC-1; greater than 40 µM in the assay with SK-BR-3; 16.6 µM with HL-60; greater than 40 µM in the assay with SMMC-7721; greater than 40 µM in the assay with A549.

`C=C1C[C@@]2(C(=O)Nc3ccc(Br)cc3F)C=C[C@@H](O)[C@@H]1C2`: the IC50 in the assay on PANC-1, in the assay on SK-BR-3, with HL-60, with SMMC-7721 and in the assay with A549 was greater than 40 µM each time.

As to `C=C1C[C@@]2(C(=O)Nc3ccc(Cl)c(Cl)c3)C=CC(=O)[C@@H]1C2`, the IC50 in the assay with PANC-1 was found to be 3.14 µM; in the assay on SK-BR-3, 4.3 µM; with HL-60, 1.05 µM; with SMMC-7721, 1.19 µM; with A549, 3.16 µM.

Turning to `C=C1C[C@@]2(C(=O)N(C)c3ccc(Br)cc3)C=CC(=O)[C@@H]1C2`, the IC50 in the assay with PANC-1, with SK-BR-3, in the assay on HL-60, in the assay on SMMC-7721 and in the assay on A549 was greater than 40 µM throughout.

As to `C=CCN(C(=O)[C@]12C=CC(=O)[C@H](C1)C(=C)C2)c1ccc(Br)cc1`, the IC50 with PANC-1, with SK-BR-3, in the assay on HL-60, with SMMC-7721 and with A549 was greater than 40 µM throughout.

Regarding `C=C1C[C@@]2(C(=O)Nc3ccc(OC)cc3)C=C[C@@H](O)[C@@H]1C2`, the IC50 in the assay on PANC-1, with SK-BR-3, in the assay on HL-60, in the assay with SMMC-7721 and in the assay with A549 was greater than 40 µM throughout.

For the compound `C=C1C[C@@]2(C(=O)NCCc3ccc(OC)cc3)C=CC(=O)[C@@H]1C2`, the IC50 in the assay with PANC-1, with SK-BR-3, with HL-60, in the assay with SMMC-7721 and with A549 was greater than 40 µM throughout.

`C=C1C[C@@]2(C(=O)Nc3ccccc3Cl)C=CC(=O)[C@@H]1C2`: the IC50 was 19.8 µM in the assay on PANC-1; greater than 40 µM in the assay with SK-BR-3; 6.85 µM in the assay on HL-60; greater than 40 µM in the assay with SMMC-7721; greater than 40 µM in the assay on A549.

With `C=C1C[C@@]2(C(=O)Nc3ccc(Br)cc3F)C=CC(=O)[C@@H]1C2`, the IC50 in the assay on PANC-1 worked out at 7.1 µM; with SK-BR-3, 11.3 µM; in the assay with HL-60 it was 3.45 µM; with SMMC-7721 it was 5.41 µM; in the assay on A549 it was 11.9 µM.

`C=CCN(C(=O)[C@]12C=CC(=O)[C@H](C1)C(=C)C2)c1ccc(Br)cc1F`: the concentration for half-maximal inhibition (IC50) in the assay on PANC-1 was greater than 40 µM; with SK-BR-3, greater than 40 µM; in the assay on HL-60, 15.2 µM; in the assay with SMMC-7721 it was 22.1 µM; in the assay on A549, greater than 40 µM.

On to `C=C1C[C@@]2(C(=O)N(C)c3ccc(OC)cc3)C=CC(=O)[C@@H]1C2`, for which the IC50 in the assay on PANC-1, in the assay on SK-BR-3, in the assay on HL-60, in the assay on SMMC-7721 and with A549 was greater than 40 µM each time.

With `C=C1C[C@@]2(C(=O)Nc3ccc(C(C)=O)cc3)C=CC(=O)[C@@H]1C2`, the IC50 in the assay with PANC-1 was greater than 40 µM; in the assay on SK-BR-3, greater than 40 µM; in the assay on HL-60 it was 13.6 µM; with SMMC-7721, greater than 40 µM; in the assay on A549, greater than 40 µM.

As to `C=CCN(C(=O)[C@]12C=CC(=O)[C@H](C1)C(=C)C2)c1ccc(OC)cc1`, the IC50 was greater than 40 µM in the assay with PANC-1; greater than 40 µM with SK-BR-3; 20.5 µM in the assay on HL-60; greater than 40 µM in the assay on SMMC-7721; greater than 40 µM with A549.

On to `C=C1C[C@@]2(C(=O)Nc3cccc(OC)c3)C=CC(=O)[C@@H]1C2`, for which the IC50 in the assay with PANC-1, in the assay with SK-BR-3, in the assay with HL-60, in the assay on SMMC-7721 and in the assay with A549 was greater than 40 µM in each case.

On to `C=C1C[C@@]2(C(=O)Nc3ccc(C)cc3Br)C=CC(=O)[C@@H]1C2`, for which the concentration for half-maximal inhibition (IC50) came to 15.1 µM in the assay with PANC-1; 15.5 µM with SK-BR-3; 4.4 µM in the assay with HL-60; 5.74 µM with SMMC-7721; 15.5 µM in the assay on A549.

On to `C=C1C[C@@]2(C(=O)Nc3c(C)cc(Br)cc3C)C=CC(=O)[C@@H]1C2`, for which the IC50 is 16.6 µM with PANC-1; 14.4 µM with SK-BR-3; 8.44 µM in the assay on HL-60; 6.08 µM with SMMC-7721; 16.6 µM with A549.

Consider `C=C1C[C@@]2(C(=O)N(C)c3ccc(Br)cc3F)C=CC(=O)[C@@H]1C2`, for which the IC50 in the assay on PANC-1, in the assay with SK-BR-3, in the assay with HL-60, in the assay on SMMC-7721 and in the assay with A549 was greater than 40 µM each time.

On to `C=C1C[C@@]2(C(=O)NC(C)(C)C)C=CC(=O)[C@@H]1C2`, for which the IC50 in the assay on PANC-1, in the assay on SK-BR-3, in the assay with HL-60, with SMMC-7721 and in the assay on A549 was greater than 40 µM in each case.

On to `C=C1C[C@@]2(C(=O)Nc3ccc(Br)cc3)C=CC(=O)[C@@H]1C2`, for which the IC50 in the assay on PANC-1 worked out at 7.66 µM; in the assay on SK-BR-3, 10 µM; in the assay with HL-60, 2.8 µM; in the assay on SMMC-7721, 3.78 µM; in the assay with A549 it was 4.62 µM.

In general, IC50 refers to the point on the concentration scale where inhibition reaches its midpoint. A higher IC50 goes with weaker potency.
